High-throughput results (PubChem)
An excerpt weighted towards active compounds, which were near 1.5% of everything screened.
S100A4 MyoIIA: S100A4-myosin IIA interaction inhibition. P26447. S100A4/TAMRA-MyoIIA peptide fluorescence polarization. inhibition, % at 10.7 µM. 360,000 compounds, 0.14% hits;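 active means mean inhibition of at least 70% across replicates, with every replicate also reaching that level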
Target sequence (P26447 whole entry, looked up): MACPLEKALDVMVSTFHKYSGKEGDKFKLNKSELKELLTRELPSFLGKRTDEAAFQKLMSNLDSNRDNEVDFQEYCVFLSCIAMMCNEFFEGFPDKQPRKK
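Compound dosing: one dose per compound; test system: human S100A4 monomer with TAMRA-labelled myosin IIA peptide; probe or stimulus: TAMRA-labelled myosin IIA heavy-chain peptide probe, 5 nM; medium: HEPES buffer with Ca2+, pH 7.2; schedule: 5 min incubation before reading; benchmarks: neutral control DMSO, positive control TFP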
CRFBP-R2 block: antagonists of CRF-binding protein/CRF-R2 receptor complex. HEK293 CRF-R2/CRF-BP, CRF-induced calcium fluorescence. inhibition, % at 11.8 µM. 350,000 compounds, 0.59% hits;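 active means inhibition of the ligand-induced calcium signal above about 50% at the single tested concentration, limit read from the data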
PKA-R2B activ: PKA-R2B complex activation; P22694+P31323; PKA-R2B holoenzyme dissociation, Cy5-IP20 fluorescence polarization; R2B truncated from residue 108, S112A mutant; 0% DMSO only, 100% 113 µM cGMP; activation, % at 11.4 µM; 340,000 compounds, 0.079% hits; AID 504700;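 active means activation above a cutoff set at the mean over all compounds plus 3 SD, cut at about 18% in these data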;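 further: higher means more holoenzyme dissociation and a rise in polarization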
SIRT5 block: inhibitors of human sirtuin-5 desuccinylase; Q9NXA8; Purified SirT5, succinyl-peptide AMC, trypsin-coupled fluorescence; inhibition, % at 15 µM; 330,000 compounds, 1.1% hits; in the data active means inhibition above about 15%
Target sequence (Q9NXA8 whole entry, looked up): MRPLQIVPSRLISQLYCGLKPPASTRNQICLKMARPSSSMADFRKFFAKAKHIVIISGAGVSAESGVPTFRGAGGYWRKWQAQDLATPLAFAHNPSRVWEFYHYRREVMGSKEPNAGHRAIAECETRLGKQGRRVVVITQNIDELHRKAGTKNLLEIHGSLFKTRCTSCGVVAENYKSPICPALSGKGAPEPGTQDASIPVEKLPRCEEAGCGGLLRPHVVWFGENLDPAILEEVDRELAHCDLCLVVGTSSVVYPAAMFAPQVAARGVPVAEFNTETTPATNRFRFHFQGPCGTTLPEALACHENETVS
PKA-R1A act: activators of PKA-R1A complex | activation, % at 11.4 µM | 340,000 compounds, 0.083% hits | P00514+P68181 | PKA-R1A dissociation, Cy5-IP20 fluorescence polarization; scaled: DMSO 0%, 113 µM cGMP 100%;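 active means percent activation above the mean of all tested compounds plus 3 SD, cut at about 19% in these data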;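 further: higher means more PKAc released from R1A so a rise in polarization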
* hit, by the source's call.

Screening COc1cccc(C(=O)Nc2ccc3c(c2)C(=O)N(C)C[C@@H](OC)[C@H](C)CN(CCc2ccccc2)[C@@H](C)CO3)c1 returned S100A4 MyoIIA -18 and SIRT5 block 11.
For CC(=O)N1CC2(C1)[C@@H](c1ccc(-c3ccc(C#N)cc3)cc1)[C@H](CO)N2C(=O)C1CC1 the results were S100A4 MyoIIA -5 and SIRT5 block -6.
`CCOC(=O)C1CCCN(C(=O)c2ccc(Cl)c(S(=O)(=O)N3CCCCC3)c2)C1` (stereo not drawn) gave S100A4 MyoIIA -9, CRFBP-R2 block 53*, PKA-R2B activ -14, SIRT5 block -7 and PKA-R1A act -2.
`CCOC(=O)c1n[nH]c(=O)c2ccccc12` gave S100A4 MyoIIA -5, CRFBP-R2 block -3 and SIRT5 block -15.
For NC(=O)c1ccc(-c2c(-c3ccccc3)sc3ccccc23)cc1 the results were S100A4 MyoIIA 0, CRFBP-R2 block 0, PKA-R2B activ 9, SIRT5 block 29* and PKA-R1A act 6.
For O=C(CSc1ccc(-c2ccncc2)nn1)N1CCCC1 the results were S100A4 MyoIIA -30, CRFBP-R2 block -13, PKA-R2B activ -4, SIRT5 block 1 and PKA-R1A act -5.
CN(Cc1ccccc1)C(=O)COC(=O)c1cncc(Br)c1 was read as S100A4 MyoIIA 0, CRFBP-R2 block 8, PKA-R2B activ 10, SIRT5 block 17* and PKA-R1A act -6.
O=C(CN1C(=O)NC2(CCCc3ccccc32)C1=O)NC1CCCCC1 (stereo not drawn) was read as S100A4 MyoIIA 13, CRFBP-R2 block 13, PKA-R2B activ -14, SIRT5 block 16* and PKA-R1A act -9.
Cc1noc(C)c1S(=O)(=O)Nc1ccc2c(c1)CC(=O)N([C@H](C)CO)C[C@H](C)[C@H](CN(C)Cc1ccc(-c3ccccc3)cc1)O2 was read as S100A4 MyoIIA 15 and SIRT5 block 15*.
COc1cc(OC)c2ccc(=O)oc2c1C(CCN1CCOCC1)c1ccc2c(c1)OCO2 (stereo not drawn) was read as S100A4 MyoIIA -5, CRFBP-R2 block 76*, PKA-R2B activ -2, SIRT5 block 1 and PKA-R1A act -2.
`Cc1ccc(NC(=O)c2cc(NC(=O)/C=C\C(=O)O)ccc2N2CCCCC2)cc1` gave S100A4 MyoIIA -27, CRFBP-R2 block 95*, PKA-R2B activ 6, SIRT5 block 2 and PKA-R1A act -27.
Screening Cc1ccc(S(=O)(=O)N(C)C[C@@H]2Oc3c(NC(=O)NC4CCCCC4)cccc3C(=O)N([C@H](C)CO)C[C@@H]2C)cc1 returned S100A4 MyoIIA -7 and SIRT5 block 8.
CCC(=O)N(C)C[C@@H]1Oc2cc(C#CC3(O)CCCC3)ccc2S(=O)(=O)N([C@@H](C)CO)C[C@H]1C was read as S100A4 MyoIIA 8 and SIRT5 block 6.
For O=c1c2ccccc2nc2n1C(CBr)CN2 (stereo not drawn) the results were S100A4 MyoIIA -4, CRFBP-R2 block 65*, PKA-R2B activ -1, SIRT5 block -2 and PKA-R1A act -19.
`C[C@H]1CN([C@@H](C)CO)C(=O)c2cccc(NS(=O)(=O)c3cn(C)cn3)c2O[C@@H]1CN(C)C(=O)Nc1cccc2ccccc12` gave S100A4 MyoIIA 2 and SIRT5 block 2.
For C[C@H](NC(=O)c1nc[nH]c1C(=O)N1CCN(C(=O)OC(C)(C)C)CC1)C(=O)OCc1ccccc1 the results were S100A4 MyoIIA 0, CRFBP-R2 block 2, PKA-R2B activ -5, SIRT5 block 0 and PKA-R1A act 1.
For COc1ccccc1NC(=O)N[C@H]1CC[C@@H](CCNS(=O)(=O)c2ccc(F)cc2)O[C@@H]1CO the results were S100A4 MyoIIA 8 and SIRT5 block 19*.
For C=CCn1c(SCC(=O)Nc2cccc(OC)c2)nnc1-c1cccnc1 the results were S100A4 MyoIIA 20, CRFBP-R2 block -10, PKA-R2B activ -3, SIRT5 block -1 and PKA-R1A act -3.
For CN1c2ccc(C3=CCCCC3)cc2[C@@H]2[C@@H](CCN2C(=O)C2CC2)[C@@H]1CO the results were S100A4 MyoIIA 2 and SIRT5 block 1.
